ChEMBL document CHEMBL1123494, “Irreversible blockage of opioid receptor types by ester homologues of beta-funaltrexamine” (J Med Chem, 1986)
Where “and” joins values, the source holds several entries; their conditions need not be identical. Identical values can stand only once.

Key:
Opioid receptor [1] = target: Opioid receptor (Mus musculus, UniProt P42866+P32300+P33534); test: Compound was tested for agonist activity against opioid receptor in mouse vas deferens preparation; assay type: functional
[2] = test system: Opioid receptors; mu/kappa/delta; test: Compound was tested for agonist potency against opioid receptor in guinea pig ileal longitudinal muscle expressed as IC50 of morphine divided by the compound; assay type: functional
[3] = test system: Opioid receptors; mu/kappa/delta; test: Compound was tested for irreversible antagonist activity against opioid receptor in mouse vas deferens at a concentration of 20 nM expressed as IC50 of morphine divided by the compound; assay type: functional
[4] = test system: Opioid receptors; mu/kappa/delta; test: Compound was tested for irreversible antagonist activity against opioid receptor in mouse vas deferens expressed as IC50 of DADLE divided by the compound; assay type: functional, tissue-based
Summary of the method: (§1)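 Mouse vas deferens incubated 30 min with 200 nM test ligand, then washed thoroughly (20 times). Morphine and DADLE dose-response curves were rerun in the same tissue. Ratio = agonist IC50 after treatment / control IC50 in that tissue. Where the standard agonist gave under 65% response after treatment, an IC20 was estimated from the plotted dose-response curve. Means of three determinations unless otherwise noted.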

[5] = target: T1, Opioid receptors; mu/kappa/delta (Homo sapiens) (UniProt P41145+P41143+P35372); test: Compound was tested for irreversible antagonist activity against opioid receptor in mouse vas deferens expressed as IC50 of morphine divided by the compound (experiment 1); assay type: functional, tissue-based; summary of the method: as §1
[6] = target: T1, Opioid receptors; mu/kappa/delta (Homo sapiens); test: Compound was tested for irreversible antagonist activity against opioid receptor in mouse vas deferens expressed as IC50 of morphine divided by the compound (experiment. 2); assay type: functional, tissue-based; summary of the method: as §1
Opioid receptor [7] = target: Opioid receptor (Rattus norvegicus, UniProt P33533+P34975+P33535); test: The compound was tested for binding affinity against opioid receptor in rat brain membranes, using [3H]dihydromorphine as the radioligand; assay type: cell membranes
Summary of the method: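 Rat forebrain was homogenised in ice-cold 0.05 M Tris-HCl pH 7.4 and washed twice by centrifugation at 4 °C. It was preincubated 10 min at 37 °C, washed again and resuspended at 10 mg/mL. Triplicate tubes held 1 nM [3H]dihydromorphine and at least seven drug concentrations, incubated 40 min at room temperature, then vacuum-filtered. Nonspecific binding was set with 10⁻⁶ M naloxone. Values are mean ± SEM of three experiments.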

Mus musculus = species: Mus musculus; test: Compound was tested for partial agonism in presence of morphine at conc. of 3 e-5; assay type: functional
[8] = target: T2, Opioid receptor (Mus musculus) (UniProt P42866+P32300+P33534); test: Compound was tested for irreversible antagonist activity against opioid receptor in mouse vas deferens expressed as IC20 of morphine divided by the compound; assay type: functional, tissue-based; summary of the method: as §1
[9] = target: Opioid receptors; mu and delta (Mus musculus) (UniProt P42866+P32300); test: Irreversible antagonist activity against opioid receptor in mouse vas deferens at 200 nM relative to IC50 of nalorphine; assay type: functional, tissue-based
[10] = target: T1, Opioid receptors; mu/kappa/delta (Homo sapiens); test: Compound was tested for irreversible antagonist activity against opioid receptor in mouse vas deferens at a concentration of 200 nM, expressed as IC50 of nalorphine divided by the compound; assay type: functional
[11] = target: T1, Opioid receptors; mu/kappa/delta (Homo sapiens); test: Compound was tested for irreversible antagonist activity against opioid receptor in mouse vas deferens expressed as IC50 of morphine divided by the compound; assay type: functional, tissue-based; summary of the method: as §1
[12] = target: T1, Opioid receptors; mu/kappa/delta (Homo sapiens); test: Compound was tested for irreversible antagonist activity against opioid receptor in mouse vas deferens at a concentration of 100 nM, expressed as IC50 of morphine divided by the compound; assay type: functional
[13] = target: T1, Opioid receptors; mu/kappa/delta (Homo sapiens); test: Compound was tested for irreversible antagonist activity against opioid receptor in mouse vas deferens at a concentration of 20 nM, expressed as IC50 of morphine divided by the compound; assay type: functional
[14] = target: T1, Opioid receptors; mu/kappa/delta (Homo sapiens); test: Compound was tested for irreversible antagonist activity against opioid receptor in mouse vas deferens at a concentration of 20 nM, expressed as IC50 of nalorphine divided by the compound; assay type: functional
[15] = target: T1, Opioid receptors; mu/kappa/delta (Homo sapiens); test: Compound was tested for irreversible antagonist activity against opioid receptor in mouse vas deferens, expressed as IC50 of DADLE divided by compound; assay type: functional
Summary of the method: (§2)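 Mouse vas deferens tissue incubated 30 min with test ligand at 200 nM, then washed thoroughly (20 times). Standard agonist (morphine or DADLE) IC50 redetermined and divided by control IC50 from the same tissue (treated/control ratio). Where the agonist gave under 65% response after treatment, an IC20 was estimated from the plotted dose-response curve. Means of three determinations unless otherwise noted.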

[16] = target: T1, Opioid receptors; mu/kappa/delta (Homo sapiens); test: Compound was tested for irreversible antagonist activity against opioid receptor in mouse vas deferens, expressed as IC50 of morphine divided by the compound; assay type: functional; summary of the method: as §2
[17] = target: T2, Opioid receptor (Mus musculus); test: Compound was tested for agonist activity against opioid receptor in mouse vas deferens preparation at concentration of 1E-7 M; assay type: functional

T2 sequence (P32300 whole entry, looked up): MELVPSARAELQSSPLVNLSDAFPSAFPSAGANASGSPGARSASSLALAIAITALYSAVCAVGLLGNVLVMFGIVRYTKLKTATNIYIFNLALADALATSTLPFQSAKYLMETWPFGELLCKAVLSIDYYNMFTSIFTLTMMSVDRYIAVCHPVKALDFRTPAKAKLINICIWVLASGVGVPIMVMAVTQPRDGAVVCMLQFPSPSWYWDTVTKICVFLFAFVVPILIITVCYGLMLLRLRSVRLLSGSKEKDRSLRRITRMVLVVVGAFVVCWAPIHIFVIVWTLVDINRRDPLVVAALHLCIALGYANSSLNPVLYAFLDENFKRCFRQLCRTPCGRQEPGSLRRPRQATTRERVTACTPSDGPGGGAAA
T2 sequence (P33534 whole entry, looked up): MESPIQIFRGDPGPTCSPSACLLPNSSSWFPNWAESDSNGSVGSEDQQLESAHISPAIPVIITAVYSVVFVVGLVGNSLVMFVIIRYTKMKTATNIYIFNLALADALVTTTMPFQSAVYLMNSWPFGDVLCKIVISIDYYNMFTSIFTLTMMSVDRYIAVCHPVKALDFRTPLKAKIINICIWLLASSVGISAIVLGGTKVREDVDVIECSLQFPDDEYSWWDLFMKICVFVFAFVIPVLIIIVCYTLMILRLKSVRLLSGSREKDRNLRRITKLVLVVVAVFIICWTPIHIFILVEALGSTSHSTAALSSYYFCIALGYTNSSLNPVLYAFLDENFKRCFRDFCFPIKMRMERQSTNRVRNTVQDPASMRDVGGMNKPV
T2 sequence (P42866 whole entry, looked up): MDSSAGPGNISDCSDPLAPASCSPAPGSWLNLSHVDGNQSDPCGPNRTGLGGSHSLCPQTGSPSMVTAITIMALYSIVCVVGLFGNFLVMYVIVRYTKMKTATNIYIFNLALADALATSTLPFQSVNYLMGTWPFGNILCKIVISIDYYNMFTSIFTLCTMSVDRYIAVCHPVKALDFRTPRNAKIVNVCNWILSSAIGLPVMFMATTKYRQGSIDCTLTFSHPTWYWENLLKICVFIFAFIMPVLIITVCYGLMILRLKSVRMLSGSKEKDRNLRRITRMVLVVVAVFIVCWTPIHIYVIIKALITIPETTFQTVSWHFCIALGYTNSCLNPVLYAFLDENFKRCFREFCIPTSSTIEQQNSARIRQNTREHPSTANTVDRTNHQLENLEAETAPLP
T1 sequence (P35372 whole entry, looked up): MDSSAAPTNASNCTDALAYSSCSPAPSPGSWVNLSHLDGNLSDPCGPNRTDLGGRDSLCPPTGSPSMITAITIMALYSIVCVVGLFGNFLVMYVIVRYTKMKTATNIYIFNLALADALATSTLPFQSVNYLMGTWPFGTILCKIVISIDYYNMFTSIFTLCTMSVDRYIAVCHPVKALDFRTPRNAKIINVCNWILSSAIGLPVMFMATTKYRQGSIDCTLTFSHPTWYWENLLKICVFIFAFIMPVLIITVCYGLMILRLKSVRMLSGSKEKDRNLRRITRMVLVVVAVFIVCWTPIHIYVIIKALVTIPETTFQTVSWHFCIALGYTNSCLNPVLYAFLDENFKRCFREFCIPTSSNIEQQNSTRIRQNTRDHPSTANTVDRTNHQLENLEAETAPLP
T1 sequence (P41143 whole entry, looked up): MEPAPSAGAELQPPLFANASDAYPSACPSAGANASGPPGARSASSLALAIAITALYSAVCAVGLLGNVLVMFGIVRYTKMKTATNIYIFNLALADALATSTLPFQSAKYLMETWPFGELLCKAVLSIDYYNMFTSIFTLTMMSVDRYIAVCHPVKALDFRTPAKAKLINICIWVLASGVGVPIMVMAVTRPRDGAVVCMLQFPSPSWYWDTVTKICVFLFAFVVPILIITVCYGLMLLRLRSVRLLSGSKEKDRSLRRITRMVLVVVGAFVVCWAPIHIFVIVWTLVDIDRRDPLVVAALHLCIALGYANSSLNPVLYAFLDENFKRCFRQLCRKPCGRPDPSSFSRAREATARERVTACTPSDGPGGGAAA
T1 sequence (P41145 whole entry, looked up): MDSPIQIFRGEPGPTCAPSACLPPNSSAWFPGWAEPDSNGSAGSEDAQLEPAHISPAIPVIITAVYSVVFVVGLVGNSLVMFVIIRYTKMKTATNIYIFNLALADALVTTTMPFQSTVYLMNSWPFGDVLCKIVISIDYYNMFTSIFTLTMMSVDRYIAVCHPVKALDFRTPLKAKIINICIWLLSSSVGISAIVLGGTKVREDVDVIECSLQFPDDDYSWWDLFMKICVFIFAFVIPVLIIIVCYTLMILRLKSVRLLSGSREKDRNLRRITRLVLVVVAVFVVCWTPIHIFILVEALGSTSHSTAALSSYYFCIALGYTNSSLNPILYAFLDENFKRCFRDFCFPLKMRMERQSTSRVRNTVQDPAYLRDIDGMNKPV
Chain of Opioid receptors; mu and delta (Mus musculus) (P32300 whole entry, looked up): as the sequence (P32300 whole entry, looked up) above
Chain of Opioid receptors; mu and delta (Mus musculus) (P42866 whole entry, looked up): as the sequence (P42866 whole entry, looked up) above

Row | Structure (SMILES) | IC50 (Opioid receptor [1]) [nM] | Potency ratio [2] | Ratio [3] | Ratio [4] | Ratio [5] | Ratio [6] | IC50 (Opioid receptor [7]) [nM] | Activity (Mus musculus) [%] | IC20 [8] [nM] | Ratio [9] | Ratio [10] | Ratio [11] | Ratio [12] | Ratio [13] | Ratio [14] | Ratio [15] | Ratio [16] | inhibition [17] [%]
1 | O=C(/C=C/C(=O)OCCc1ccccc1)N[C@@H]1CC[C@@]2(O)C3Cc4ccc(O)c5c4C2(CCN3CC2CC2)[C@H]1O5 (some centres not stated) | 70.1 | 10.4 | 4.84 and 2.88 | 3.73 | 64.7 | 24.4 | 0.015 |  |  |  |  |  |  |  |  |  |  | 
2 | CCCOC(=O)/C=C/C(=O)N[C@@H]1CC[C@@]2(O)C3Cc4ccc(O)c5c4C2(CCN3CC2CC2)[C@H]1O5 (some centres not stated) | 21 | 147 | 2.46 and 1.69 | 1.52 |  |  | 1.56 | 56 | 200 |  |  |  |  |  |  |  |  | 
3 | CCOC(=O)/C=C/C(=O)N[C@@H]1CC[C@@]2(O)C3Cc4ccc(O)c5c4C2(CCN3CC2CC2)[C@H]1O5 (some centres not stated) | 13 | 16.1 | 1.75 and 2.22 | 1.24 |  |  | 0.64 |  |  | 1.67 | 2.06 | 2.53 |  |  |  |  |  | 
4 | COC(=O)/C=C/C(=O)N[C@@H]1CC[C@@]2(O)[C@H]3Cc4ccc(O)c5c4[C@@]2(CCN3CC2CC2)[C@H]1O5 | 82 | 5 |  |  |  |  | 1.03 |  |  |  |  |  | 12 | 6 | 1.2 | 1.1 | 10.6 | 
5 | CCCCOC(=O)/C=C/C(=O)N[C@@H]1CC[C@@]2(O)C3Cc4ccc(O)c5c4C2(CCN3CC2CC2)[C@H]1O5 (some centres not stated) | 7 | 66.1 | 5.05 and 4.42 | 1.75 |  |  | 1.65 |  |  |  |  | 10 |  |  |  |  |  | 
6 | O=C(/C=C/C(=O)OCc1ccccc1)N[C@@H]1CC[C@@]2(O)C3Cc4ccc(O)c5c4C2(CCN3CC2CC2)[C@H]1O5 (some centres not stated) |  | 1.41 | 6.33 and 5.85 | 1.39 |  |  | 0.3 |  | 400 |  |  |  |  |  |  |  |  | 57
